Experimental data collected from several papers.
Compare with care: the assays were run in different laboratories.
Target: Ribosomal protein S6 kinase beta-1 (RPS6KB1, Homo sapiens, UniProt P23443)

Compound | observed | action | technique | concentration | measurement | value
Cc1cc(O)c(-c2ccc([C@@H](C)CN(C)C)cc2)c2c1[nH]c(=O)c1sccc12 | enzyme activity | inhibitor | – | 0.1 µM | inhibition | -5.29%
C=CC(=O)N1CCC([C@@H]2CCNc3c(C(N)=O)c(-c4ccc(Oc5ccccc5)cc4)nn32)CC1 | enzyme activity | inhibitor | – | 1 µM | inhibition | 1%
CC(C)S(=O)(=O)c1ccc2nccc(Nc3ccc4sc(C5CCCC5)nc4c3)c2c1 | enzyme activity | inhibitor | – | 1 µM | activity vs control | 110%
Cc1ccc(NC(=O)c2ccnc(C(F)(F)F)c2)cc1-c1cc(OCCO)nc(N2CCOCC2)c1 | binding | – | – | 1 µM | remaining binding | 100%
COc1ccc2oc(-c3ccc4nc(N)oc4c3)c/c(=N\c3ccccc3NC(=O)CCN)c2c1 | binding | – | – | 1 µM | remaining binding | 98%
CO[C@@H]1[C@H](N(C)C(=O)c2ccccc2)C[C@H]2O[C@]1(C)n1c3ccccc3c3c4c(c5c6ccccc6n2c5c31)C(=O)NC4 | enzyme activity | inhibitor | – | 1 µM | inhibition | 36%
C[C@H]1CC[C@H](n2c3cnccc3c3cnc(Nc4ccc5c(n4)CCN(C(=O)CO)C5)nc32)CC1 | cell-free assay | – | – | 1 µM | remaining signal | 78%
CCCCC(=O)Nc1ccc(-c2ccc3ncn(CCC)c(=O)c3c2)cn1 | binding | – | competition with immobilised ligand | 0.5 µM | remaining binding | 98%
